Measured values: ChEMBL document CHEMBL1131291, “Rational design, synthesis, and X-ray structure of selective noncovalent thrombin inhibitors” (J Med Chem, 1998)

Assays:
Serine protease 1 [1] = biological target: T1, Serine protease 1 (Bos taurus, UniProt P00760); assay: In vitro inhibition was measured against […] bovine pancreatic trypsin.
T1 sequence (P00760 whole entry): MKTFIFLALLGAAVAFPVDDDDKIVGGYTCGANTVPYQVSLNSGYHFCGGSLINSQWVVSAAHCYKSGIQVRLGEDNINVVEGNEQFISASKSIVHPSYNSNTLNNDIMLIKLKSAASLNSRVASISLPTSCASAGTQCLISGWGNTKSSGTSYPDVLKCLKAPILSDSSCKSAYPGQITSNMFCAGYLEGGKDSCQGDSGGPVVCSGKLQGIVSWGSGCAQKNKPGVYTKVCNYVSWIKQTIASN
Outline: (§1)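 Trypsin at 260 pM final was run with Pefachrome TRY substrate in 100 mM sodium phosphate pH 7.4, 100 mM NaCl and 0.1% BSA, at 25 °C. Inhibitor was pre-mixed with substrate and the reaction started with enzyme. Absorbance at 405 nm (p-nitroaniline) was read over 30 min. Ki was fitted to the Dixon equation by weighted linear regression; triplicate, mean ± SD.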

Coagulation factor X [2] = biological target: T2, Coagulation factor X (Homo sapiens, UniProt P00742); assay: In vitro inhibition was measured against Human Coagulation factor X
Outline: (§2)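 Factor Xa was used at 30 pM final, with Pefachrome Xa substrate, in phosphate buffer pH 7.4 with 100 mM NaCl and 0.1% BSA, at 25 °C. The enzyme-initiated reaction was followed as the 405 nm increase for 30 min. Inhibitor was diluted from a cremophor/ethanol solution. Ki came from weighted Dixon-plot regression; triplicate determinations.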

Prothrombin = Prothrombin (Homo sapiens, UniProt P00734); assay: In vitro inhibition was measured against Human Thrombin.
Coagulation factor X [3] = biological target: T2, Coagulation factor X; assay: In vitro inhibition was measured against Human Coagulation factor X; […]; outline: as §2
Serine protease 1 [4] = biological target: T1, Serine protease 1; assay: In vitro inhibition was measured against Bovine pancreatic trypsin.; outline: as §1

T2 sequence (P00742 41-179 limits assumed): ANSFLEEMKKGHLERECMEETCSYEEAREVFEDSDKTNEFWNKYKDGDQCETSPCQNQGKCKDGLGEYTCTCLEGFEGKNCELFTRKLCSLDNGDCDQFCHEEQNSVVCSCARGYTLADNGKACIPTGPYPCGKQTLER
T2 sequence (P00742 235-488 limits assumed): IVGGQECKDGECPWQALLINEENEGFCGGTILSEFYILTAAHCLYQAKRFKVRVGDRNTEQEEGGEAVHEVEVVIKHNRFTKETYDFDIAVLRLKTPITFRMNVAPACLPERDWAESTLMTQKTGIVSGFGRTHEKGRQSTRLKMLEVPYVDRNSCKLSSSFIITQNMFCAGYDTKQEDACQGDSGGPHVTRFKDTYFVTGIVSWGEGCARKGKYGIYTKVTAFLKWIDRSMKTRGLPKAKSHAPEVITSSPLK

Structure (SMILES) | Ki (Serine protease 1 [1]) [µM] | Ki (Coagulation factor X [2]) [µM] | Ki (Prothrombin) [µM] | Ki (Coagulation factor X [3]) | Ki (Serine protease 1 [4]) [µM]
NC(N)=NCCCNC(=O)[C@@H]1CS[C@H]2CC[C@H](N)C(=O)N21 | 13.3 | > 33.7 | 5.1 |  | 
N=C(N)NCCCNC(=O)[C@@H]1CS[C@H]2CC[C@@H](NS(=O)(=O)c3cccc4ccccc34)C(=O)N21 | 3.4 | 6.78 | 0.751 |  | 
N=C(N)NCCCNC(=O)[C@@H]1CS[C@H]2CC[C@H](NS(=O)(=O)Cc3ccccc3)C(=O)N21 | 7.9 | > 33.7 | 0.111 |  | 
NC(N)=NCCCCNC(=O)[C@@H]1CS[C@H]2CC[C@H](N)C(=O)N21.O=C(O)C(F)(F)F | 3.58 |  | 19.5 | Not Active | 
N=C(N)NCCCNC(=O)[C@@H]1CS[C@H]2CC[C@@H](NS(=O)(=O)Cc3ccccc3)C(=O)N21 | 5.1 | 26 |  |  | 
N=C(N)NCCCNC(=O)[C@@H]1CS[C@H]2CC[C@H](NS(=O)(=O)c3cccc4ccccc34)C(=O)N21 |  | 17.8 |  |  | 19.6
NC(N)=NCCCCNC(=O)[C@@H]1CS[C@H]2CC[C@@H](N)C(=O)N21.O=C(O)C(F)(F)F | 5.36 |  | 62.4 | Not Active | 
NC(N)=NCCCNC(=O)[C@@H]1CS[C@H]2CC[C@@H](N)C(=O)N21.O=C(O)C(F)(F)F | 25.1 |  | 10.3 | Not Active | 
